Experiment [1] in a line: Inhibition of gamma-secretase expressed in african green monkey CV1 cells coexpressing Gal4 DNA-binding/transactivation domain assessed as inhibition of notch processing by luciferase reporter assay. The experiment is classed as cell-based. The following applies: CV-1. For orientation: In a reporter assay the amount or activity of a reporter protein is the signal.
The target in experiment [2] is Gamma-secretase. In words: Inhibition of gamma-secretase in human SHSY5Y cells expressing human recombinant APP assessed as amyloid beta42 formation by ELISA. The experiment is classed as cell-based. To be noted: sh-sy5y; in the assay text read “amyloid beta40 formation” for “amyloid beta42 formation”. The method in brief:
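SH-SY5Y cells overexpressing human APP Swedish variant were incubated with compound for 48 h. Secreted Aβ42 and Aβ40 were measured by immunoassay (MSD electrochemiluminescence or AlphaLISA).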
On the technique in general: ELISA stands for enzyme-linked immunosorbent assay.

For a further experiment, the system named is CV-1. Description: Inhibition of gamma-secretase expressed in african green monkey CV1 cells coexpressing Gal4 DNA-binding/transactivation domain assessed as inhibition of notch processing by luciferase reporter assay at 20 uM. The experiment is classed as cell-based.
Experiment [3] concerns the target Gamma-secretase. Description: Inhibition of gamma-secretase in human SHSY5Y cells expressing human recombinant APP assessed as amyloid beta40 formation by ELISA. The experiment is classed as cell-based. The following applies: sh-sy5y; in the assay text read “amyloid beta42 formation” for “amyloid beta40 formation”. The essentials: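 SH-SY5Y cells overexpressing human APP Swedish variant exposed to compound for 48 h; Aβ40 (and Aβ42) in the cell medium quantified by ELISA, either Meso Scale Discovery or AlphaLISA format. Compounds also cross-screened for inhibition of Notch processing.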

Experiment [4] addresses T1, Gamma-secretase (Homo sapiens) (UniProt Q96BI3+Q9NZ42+Q8WW43+P49768+Q92542+P49810). Description: Inhibition of gamma-secretase in human SHSY5Y cells expressing human recombinant APP assessed as amyloid beta40 formation at 20 uM by ELISA. To be noted: SH-SY5Y.
The subject of the next experiment is SH-SY5Y. Description: Cytotoxicity against human SH-SY5Y cells after 24 hrs by WST1 assay. The experiment is classed as cell-based. In general terms: Tetrazolium assays rely on reduction of a dye to a coloured formazan, in cell work by metabolically active cells.
Experiment [5] deals with Gamma-secretase. Description: (§1) Inhibition of gamma-secretase in human SHSY5Y cells expressing human recombinant APP assessed as decrease in Abeta42 level after 24 hrs by DELFIA. The experiment is classed as cell-based. To be noted: sh-sy5y.
The target in experiment [6] is T1, Gamma-secretase (Homo sapiens). Described as §1. The experiment is classed as cell-based. The following applies: SH-SY5Y.
Experiment [7] addresses Gamma-secretase. In words: (§2) Inhibition of gamma-secretase in human SHSY5Y cells expressing human recombinant APP assessed as increase in Abeta38 level after 24 hrs by DELFIA. The following applies: sh-sy5y. The experiment is classed as cell-based.
In experiment [8] the target is T1, Gamma-secretase (Homo sapiens). The description is as §2. The following applies: SH-SY5Y. The experiment is classed as cell-based.
The target in experiment [9] is Gamma-secretase. Description: Inhibition of gamma-secretase in human SHSY5Y cells expressing human recombinant APP assessed as effect on Abeta40 level after 24 hrs by DELFIA. The following applies: sh-sy5y. The experiment is classed as cell-based.
The target of experiment [10] is Gamma-secretase. In words: Inhibition of gamma-secretase in human SHSY5Y cells expressing human recombinant APP assessed as decrease in total Abeta level after 24 hrs by DELFIA. To be noted: sh-sy5y. The experiment is classed as cell-based.

The structures appear in SMILES notation.

As usually defined, the IC50 is the point on the concentration scale where inhibition reaches its midpoint. Usually pIC50 stands for the negative decadic logarithm of the IC50, by convention in mol/L. Usually inhibition stands for how much of the control response was suppressed. Take `CC(C)CC[C@H](c1cnc(C(F)(F)F)cn1)N1CC[C@@H](CC(=O)[O-])C[C@H]1c1ccc(C(F)(F)F)cc1.[Na+]`: the IC50 in [1] was more than 20 µM. The pIC50 at Gamma-secretase [2] was 4.7; at Gamma-secretase [3], 6.4. Also, the inhibition with CV-1 is 21%.

With `CC(C)CC[C@H](c1ccc(C(F)(F)F)nn1)N1CC[C@@H](CC(=O)[O-])C[C@H]1c1ccc(C(F)(F)F)cc1.[Na+]`, the half-inhibitory concentration (IC50) in experiment [1] is more than 20 µM. For the same compound, the pIC50 on Gamma-secretase [2] came to 4.6; on Gamma-secretase [3], 5.9. Further, the inhibition in the experiment on CV-1 came to 17%.

For the compound `O=C([O-])C[C@@H]1CCN([C@H](Cc2ccccc2)c2ccc(C(F)(F)F)nc2)[C@H](c2ccc(C(F)(F)F)cc2)C1.[Na+]`, the IC50 in [1] is more than 20 µM. For the same compound, the negative-log IC50 (pIC50) at Gamma-secretase [2] worked out at 5; at Gamma-secretase [3] it was 5.8. In the experiment on CV-1, the inhibition turned out to be 34%.

On to `CC(C)CC[C@H](c1ccc(C2CC2)nc1)N1CC[C@@H](CC(=O)[O-])C[C@H]1c1ccc(C(F)(F)F)cc1.[Na+]`, for which the concentration for half-maximal inhibition (IC50) in [1] is more than 20 µM. Also, the pIC50 is on record as less than 4.7 at Gamma-secretase [2] and 6.2 at Gamma-secretase [3]. Moreover, the figures for the inhibition (in [4]; with CV-1) were 31% and 15%, respectively.

On to `CC(C)CC[C@H](c1ccc(C(F)(F)F)cn1)N1CC[C@@H](CC(=O)[O-])C[C@H]1c1ccc(C(F)(F)F)cc1.[Na+]`, for which the IC50 in [1] is 12.6 µM. The figures for the pIC50 at Gamma-secretase [2] and at Gamma-secretase [3] were 4.9 and 6.5, respectively.

On to `CC(C)CC[C@H](c1ncc(C(C)C)cn1)N1CC[C@@H](CC(=O)[O-])C[C@H]1c1ccc(C(F)(F)F)cc1.[Na+]`, for which the half-inhibitory concentration (IC50) in [1] was more than 20 µM. Further, the figures for the negative-log IC50 (pIC50) on Gamma-secretase [2] and on Gamma-secretase [3] were less than 4.7 and 6.1, respectively. Also, the inhibition in experiment [4] came to 22%; in the experiment with CV-1 it was 27%.

Take `Cc1cccc([C@@H](CCC(C)C)N2CC[C@@H](CC(=O)[O-])C[C@H]2c2ccc(C(F)(F)F)cc2)n1.[Na+]`: in experiment [1], the IC50 is more than 20 µM. In addition, the negative-log IC50 (pIC50) is given as 4.8 at Gamma-secretase [2] and 5.9 on Gamma-secretase [3]. In the experiment with CV-1, the inhibition came to 4%.

Consider `CC[C@H](c1ccc(C(F)(F)F)nc1)N1CC[C@@H](CC(=O)[O-])C[C@H]1c1ccc(C(F)(F)F)cc1.[Na+]`, for which, in experiment [1], the 50% inhibitory concentration (IC50) is more than 20 µM. Besides, the negative-log IC50 (pIC50) on Gamma-secretase [2] is less than 4.7; at Gamma-secretase [3] it was 5. The inhibition turned out to be 20% in [4] and 10% in the experiment on CV-1.

With `CC(C)CC[C@H](c1ccnc(C(F)(F)F)n1)N1CC[C@@H](CC(=O)[O-])C[C@H]1c1ccc(C(F)(F)F)cc1.[Na+]`, in experiment [1], the half-maximal inhibitory concentration (IC50) is 3.98 µM. In addition, the negative logarithm of the IC50 (pIC50) at Gamma-secretase [2] worked out at 4.9; on Gamma-secretase [3], 6.4.

Regarding `O=C([O-])C[C@@H]1CCN([C@@H](c2ccc(C(F)(F)F)nc2)C2CCCCC2)[C@H](c2ccc(C(F)(F)F)cc2)C1.[Na+]`, the negative logarithm of the IC50 (pIC50) came to 4.6 on Gamma-secretase [2] and 5.4 on Gamma-secretase [3].

As usually defined, the pEC50 is the EC50 on a negative log10 scale, so that one unit is a factor of ten. Turning to `O=C([O-])C[C@@H]1CCN([C@@H](c2ccc(C(F)(F)F)nc2)C2CC2)[C@H](c2ccc(C(F)(F)F)cc2)C1.[Na+]`, the results for the half-inhibitory concentration (IC50) (in the experiment with SH-SY5Y; in [1]) were more than 100 µM and more than 20 µM, respectively. Moreover, the pIC50 is given as 4.3 on Gamma-secretase [2]; 6 on Gamma-secretase [5]; less than 4 at Gamma-secretase [9]; less than 4 at Gamma-secretase [10]; 5.1 at Gamma-secretase [3]. The Activity entry in experiment [6] and in experiment [8] was “Dose-dependent effect” in each case. Besides, the negative-log EC50 (pEC50) on Gamma-secretase [7] was determined as 5. Besides, the inhibition in the experiment with CV-1 worked out at 23%.

Turning to `O=C([O-])C[C@@H]1CCN([C@H](c2ccc(C(F)(F)F)cc2)c2ccc(C(F)(F)F)nc2)[C@H](c2ccc(C(F)(F)F)cc2)C1.[Na+]`, the IC50 in experiment [1] was 7.94 µM. For the same compound, the negative logarithm of the IC50 (pIC50) result was “<= 4.8” on Gamma-secretase [2] and 5.9 at Gamma-secretase [3]. In addition, the inhibition in experiment [4] was determined as 33%.

In the case of `CCCCCC[C@H](c1ccc(C(F)(F)F)nc1)N1CC[C@@H](CC(=O)[O-])C[C@H]1c1ccc(C(F)(F)F)cc1.[Na+]`, the figures for the IC50 (in the experiment on SH-SY5Y; in experiment [1]) were more than 100 µM and 5.01 µM, respectively. Moreover, the negative logarithm of the IC50 (pIC50) at Gamma-secretase [2] is recorded as 4.8; on Gamma-secretase [5], 6; on Gamma-secretase [9], 4.6; on Gamma-secretase [10], 4; at Gamma-secretase [3] it was 6.3. Besides, the Activity entry in experiment [6] and in [8] was “Dose-dependent effect” throughout. The pEC50 at Gamma-secretase [7] is listed as 6.3.

For `O=C([O-])C[C@@H]1CCN([C@H](CCc2ccccc2)c2ccc(C(F)(F)F)nc2)[C@H](c2ccc(C(F)(F)F)cc2)C1.[Na+]`, the IC50 in experiment [1] was more than 20 µM. Moreover, the negative logarithm of the IC50 (pIC50) at Gamma-secretase [2] is on record as less than 4.7; on Gamma-secretase [3], 5.7. Also, the results for the inhibition (in experiment [4]; with CV-1) were 40% and 32%, respectively.

Turning to `CC(C)CC[C@H](c1cnc(C(F)(F)F)nc1)N1CC[C@@H](CC(=O)[O-])C[C@H]1c1ccc(C(F)(F)F)cc1.[Na+]`, the concentration for half-maximal inhibition (IC50) in experiment [1] is 20 µM. For the same compound, the negative-log IC50 (pIC50) at Gamma-secretase [2] was found to be 4.7; at Gamma-secretase [3], 6.4.

With `CCCC[C@H](c1ccc(C(F)(F)F)nc1)N1CC[C@@H](CC(=O)[O-])C[C@H]1c1ccc(C(F)(F)F)cc1.[Na+]`, the concentration for half-maximal inhibition (IC50) in the experiment on SH-SY5Y is more than 100 µM; in experiment [1], more than 20 µM. For the same compound, the pIC50 is 4.8 on Gamma-secretase [2]; 6 on Gamma-secretase [5]; 4.4 at Gamma-secretase [9]; less than 4 on Gamma-secretase [10]; 6.2 on Gamma-secretase [3]. For the same compound, the Activity result in experiment [6] and in experiment [8] was “Dose-dependent effect” each time. The pEC50 at Gamma-secretase [7] came to 5.5. Moreover, the inhibition in the experiment with CV-1 worked out at 33%.

Take `CC(C)[C@H](O)C(=O)N[C@@H](C)C(=O)N[C@@H]1C(=O)N(C)CCc2ccccc21` [SEMAGACESTAT]: the results for the IC50 (in the experiment on SH-SY5Y; in experiment [1]) were more than 100 µM and 0.316 µM, respectively. Moreover, the pIC50 at Gamma-secretase [2] was 7.4; on Gamma-secretase [5] it was 6.9; at Gamma-secretase [9] it was 6.7; on Gamma-secretase [10], 7; at Gamma-secretase [3], 7.4. For the same compound, the Activity result in [6] and in experiment [8] was “Dose-dependent effect” throughout. In addition, the negative logarithm of the EC50 (pEC50) on Gamma-secretase [7] is recorded as 6.9.

With `O=C([O-])C[C@@H]1CCN([C@H](CC2CCC2)c2ccc(C(F)(F)F)nc2)[C@H](c2ccc(C(F)(F)F)cc2)C1.[Na+]`, the 50% inhibitory concentration (IC50) in [1] was more than 20 µM. The negative-log IC50 (pIC50) on Gamma-secretase [2] was 5.5; on Gamma-secretase [3], 6.6. Also, in the experiment on CV-1, the inhibition worked out at 17%.

Take `COCCC[C@H](c1ccc(C(F)(F)F)nc1)N1CC[C@@H](CC(=O)[O-])C[C@H]1c1ccc(C(F)(F)F)cc1.[Na+]`: the IC50 in experiment [1] is more than 20 µM. Besides, the values for the negative-log IC50 (pIC50) on Gamma-secretase [2] and on Gamma-secretase [3] were 4.5 and 5, respectively. The inhibition in the experiment with CV-1 was 10%.

On to `CC(C)C[C@H](c1ccc(C(F)(F)F)nc1)N1CC[C@@H](CC(=O)[O-])C[C@H]1c1ccc(C(F)(F)F)cc1.[Na+]`, for which the IC50 in experiment [1] was more than 20 µM. Also, the pIC50 on Gamma-secretase [2] stood at 4.5; at Gamma-secretase [3], 6.2. In addition, the inhibition with CV-1 was 25%.

Turning to `CCCCC[C@H](c1ccc(C(F)(F)F)nc1)N1CC[C@@H](CC(=O)[O-])C[C@H]1c1ccc(C(F)(F)F)cc1.[Na+]`, in [1], the half-inhibitory concentration (IC50) was 15.8 µM. The pIC50 on Gamma-secretase [2] was found to be 5.1; on Gamma-secretase [3], 5.9.

These data come from ChEMBL document CHEMBL1159115, “Piperidine-derived gamma-secretase modulators” (Bioorg Med Chem Lett, 2010).
